Source: PubChem (Sanford-Burnham Center for Chemical Genomics)
An excerpt weighted towards active compounds, which were near 1.2% of everything screened.
Diaph inh CS: diaphorase inhibitors and chemical oxidizers, primary screen, counter-screen for diaphorase-coupled primary assays, biochemical, uHTS, resorufin fluorescence | diaphorase resazurin-to-resorufin fluorescence, NADH, 16 min; bacterial (C. kluyveri) enzyme, not human | inhibition, % at 20 µM | hit rate 0.69% among 190,000;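 active = primary screen inhibition at 20 µM above a set limit, cut at about 50% in these data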
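controls = No-NADH positive control and DMSO neutral control | system = Clostridium kluyveri diaphorase enzyme | timing = reaction incubation of 16 min at room temperature | signal = resorufin fluorescence 544/590 nm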
HKDC1 inhibitor: HKDC1 hexokinase inhibitors, primary screen, biochemical, fluorescence, uHTS | recombinant HKDC1, G6PDH/diaphorase resazurin coupled fluorescence | inhibition, % at 20 µM | AID 493160, 2011 | Q2TB90 | hit rate 0.16% among 340,000;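 active = inhibition above about 35% when tested at 20 µM, limit read from the data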
Target sequence (Q2TB90 whole entry, looked up): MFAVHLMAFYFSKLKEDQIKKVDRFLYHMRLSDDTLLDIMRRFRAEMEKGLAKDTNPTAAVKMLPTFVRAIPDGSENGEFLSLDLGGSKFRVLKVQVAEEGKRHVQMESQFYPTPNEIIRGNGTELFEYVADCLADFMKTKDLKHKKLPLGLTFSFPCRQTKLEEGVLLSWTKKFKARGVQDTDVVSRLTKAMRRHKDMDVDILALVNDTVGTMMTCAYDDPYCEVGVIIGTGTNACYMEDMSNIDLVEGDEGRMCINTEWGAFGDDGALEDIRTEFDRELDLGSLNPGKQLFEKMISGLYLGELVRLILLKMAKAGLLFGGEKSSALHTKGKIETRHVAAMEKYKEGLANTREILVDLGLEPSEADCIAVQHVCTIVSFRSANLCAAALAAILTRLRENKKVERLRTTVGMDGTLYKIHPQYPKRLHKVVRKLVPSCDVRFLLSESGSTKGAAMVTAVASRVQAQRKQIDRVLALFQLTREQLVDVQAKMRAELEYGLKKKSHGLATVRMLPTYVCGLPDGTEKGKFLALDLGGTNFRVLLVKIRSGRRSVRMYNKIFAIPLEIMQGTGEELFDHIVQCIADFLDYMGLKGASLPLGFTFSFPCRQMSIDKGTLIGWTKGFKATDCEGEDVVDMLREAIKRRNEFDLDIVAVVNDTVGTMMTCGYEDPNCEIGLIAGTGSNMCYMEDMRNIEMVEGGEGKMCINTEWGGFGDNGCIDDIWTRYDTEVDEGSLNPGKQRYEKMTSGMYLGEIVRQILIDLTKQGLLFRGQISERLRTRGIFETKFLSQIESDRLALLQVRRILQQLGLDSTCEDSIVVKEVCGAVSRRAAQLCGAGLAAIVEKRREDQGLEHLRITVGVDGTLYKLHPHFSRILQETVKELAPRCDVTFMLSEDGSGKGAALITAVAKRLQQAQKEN
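Test system: HK5 enzyme. Quantity: 5 µg/mL HK5 final. Reagent: glucose and ATP substrates. Schedule: 90 min reaction incubation at room temperature, dark. Technique: resazurin-to-resorufin fluorescence via G6PDH and diaphorase coupling, 525/613 nm. Control set: DMSO wells with and without enzyme mix.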
PfGluPho inh: PfG6PD enzyme inhibitors, primary screen, biochemical, fluorescence intensity, uHTS; glucose-6-phosphate dehydrogenase-6-phosphogluconolactonase (Plasmodium falciparum 3D7); PfGluPho enzyme, NADPH resazurin-diaphorase fluorescence; inhibition, % at 20 µM; hit rate 0.78% among 350,000; AID 504690, 2011;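 active = inhibition reaching at least a set limit at 20 µM in the primary screen, cut at about 59% in these data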
G6PDH counter: L. mesenteroides G6PDH inhibitors, counter-screen for G6PDH-coupled screening assays, biochemical, Leuconostoc mesenteroides enzyme | glucose-6-phosphate dehydrogenase [Leuconostoc mesenteroides] | hit rate 0.12% among 200,000 | inhibition, % at 5 µM | Purified L. mesenteroides G6PDH, diaphorase/resazurin coupled fluorescence, 45 min; in the data active = inhibition above about 50%
HKDC1 act conf2: HKDC1 hexokinase activators, confirmation, biochemical, single concentration. shares compounds with HKDC1 inhibitor. recombinant HKDC1, G6PDH/diaphorase resazurin fluorescence; stronger effect = lower value. inhibition, % at 20 µM. hit rate 14% among 740. AID 504708, 2011;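 active = inhibition at or below a set negative limit, negative inhibition meaning the enzyme was activated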
PfGluPho conf: PfG6PD inhibitors, hit retest, confirmation, biochemical, fluorescence intensity, single concentration; shares compounds with PfGluPho inh; AID 504753, 2011; hit rate 34% among 2,400; recombinant PfGluPho, NADPH-diaphorase-resazurin fluorescence; inhibition, % at 20 µM;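 active = inhibition of at least 50% at 20 µM in any single replicate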
Diaphorase 10uM: diaphorase inhibitors and chemical oxidizers, confirmation, counter-screen for P. falciparum G6PD inhibitor project, biochemical, fluorescence intensity, 10 µM NADPH; hit rate 39% among 820; shares compounds with PfGluPho inh; inhibition, % at 20 µM; diaphorase-coupled resazurin reduction, NADPH 10 uM;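 active = average inhibition reaching 50% or more with the compound at 20 µM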;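 also: resorufin red fluorescence formed as diaphorase reduces resazurin using NADPH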
Diaph ctr 30uM: diaphorase inhibitors and chemical oxidizers, confirmation, counter-screen for P. falciparum G6PD inhibitor project, biochemical, fluorescence intensity, 30 µM NADPH | hit rate 29% among 820 | inhibition, % at 20 µM | Diaphorase/resazurin coupled assay, resorufin fluorescence | shares compounds with PfGluPho inh;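 active = inhibition averaging 50% or more, tested at 20 µM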
A number is an active result; – = inactive; · = no result shown.

SMILES | Diaph inh CS | HKDC1 inhibitor | PfGluPho inh | G6PDH counter | HKDC1 act conf2 | others
Cc1ccc(S(=O)(=O)Nc2c(O)ccc3ccccc23)cc1 | · | 38 | 81 | · | – | PfGluPho conf=–
CCOC(=O)c1cc(-c2ccc(/C=C3/C(=O)N(c4ccc(C(=O)O)cc4)N=C3C)o2)ccc1Cl | · | 43 | – | · | –
Cc1ccc(S(=O)(=O)NN=Cc2c(O)ccc3ccccc23)cc1 | · | · | – | · | ·
COc1cc(/C=C2\SC(c3ccccc3)=NC2=O)cc(Cl)c1O | 64 | 49 | 61 | – | – | PfGluPho conf=–
O=C(Nc1ccc(Cl)c(Cl)c1)Nc1nnc(-c2ccncc2)s1 | – | 41 | – | – | –
CCN(C(=O)COC(=O)CCc1c[nH]c2ccccc12)c1c(N)n(Cc2ccccc2)c(=O)[nH]c1=O | · | – | – | · | ·
N#CC(C#N)=Cc1cc2ccccc2nc1N1CCCCC1 | – | 38 | – | – | –
CC(C)(C)S(=O)N1Cc2cc(CO)cc(CCO)c2[C@H]1CCO (some centres undefined) | · | – | – | · | ·
COC1=CC(=O)c2c(ccc3ncnc(N)c23)C1=O | · | 87 | 127 | · | – | PfGluPho conf=108;Diaphorase 10uM=99;Diaph ctr 30uM=100
Cc1ccc2[nH]c3c(N4CCN(Cc5ccccc5)CC4)ncnc3c2c1 | – | – | – | – | ·
CC(=O)c1ccc(NC(=O)c2ccc(C)c(S(=O)(=O)N3CCOCC3)c2)cc1 | · | – | – | · | ·
COc1ccccc1C(=O)NCCC(=O)NNC(=O)Cn1ccc(C(F)(F)F)n1 | · | – | – | · | ·
S=C(NNC(=S)Nc1ccccc1)Nc1ccccc1 | · | – | – | · | ·
CC(=O)N1c2ccc(Cl)cc2C2C=CCC2C1c1cccc2ccccc12 (centres undefined) | – | 42 | – | – | –
COc1ccccc1Cn1c(C)nc2ccccc21 | · | – | – | · | ·
Cc1ccc(N(CC(=O)NCC2CCCO2)C(=O)CCC(=O)Nc2nccs2)cc1 (centres undefined) | · | – | – | · | ·
CC(=O)NC1C(=O)N(CCN2CCOCC2)c2ccc(Br)cc21 (centres undefined) | · | 81 | – | · | –
NC(=S)N/N=C/c1ccc(Br)o1 | – | – | – | – | –
Cc1ccc(NC(=O)c2ccco2)nc1 | · | – | – | · | ·
COC1=C(Br)C(=O)c2ncccc2C1=O | · | 56 | 112 | · | – | PfGluPho conf=91;Diaphorase 10uM=73;Diaph ctr 30uM=75
COc1cccc2c1C(=O)C=C(C)C2=O | – | – | – | 54 | –
CC(=O)Oc1ccccc1C(=O)Nc1ccccc1 | · | – | – | · | ·
COc1cc(C(=O)NCC(c2cccs2)N2CCOCC2)ccc1OCc1ccc(Cl)cc1 (centres undefined) | · | · | – | · | ·
CC(C)N=Cc1c(O)[nH]c2ccccc12 | – | – | – | – | ·
CC1(C)CC(=O)C=C(C#CC2(O)CCCCC2)C1 | · | · | – | · | ·
SMILES | Diaph inh CS | HKDC1 inhibitor | PfGluPho inh | G6PDH counter | HKDC1 act conf2 | others
O=C1C(c2ccccc2)C2C=CC(C2)N1O (centres undefined) | · | – | – | · | ·
O=C1C(=O)c2c(ccc3ccccc23)-c2ccccc21 | · | – | 62 | · | – | PfGluPho conf=–
Nn1cnnc1N/N=C/c1ccc(F)cc1 | · | – | – | · | ·
CC(=O)n1cc(N(C(=O)CCl)c2ccc(C)cc2)c2ccccc21 | · | 41 | – | · | –
CN(Cc1ccccc1)C(=O)c1ccc(NC(=O)Cc2cccc(NC(=O)C3CCN(C(=O)C4CCCC4)CC3)c2)cc1 | · | – | – | · | ·
COC(=O)c1c(NC(=O)c2ccccc2C(=O)O)sc2c1CCCC2 | · | · | – | · | ·
CC1(OC(=O)CCc2ccccc2)C(=O)C=C2C=C(c3ccc(C#N)cc3)N(Cc3ccccc3)C=C2C1=O (centres undefined) | · | 36 | 84 | · | – | PfGluPho conf=–
FC(F)Oc1ccc(NC(=S)NCc2ccccc2)cc1 | – | – | – | – | ·
COc1ccc(N2CCN(C(=O)C3CCN(C(=O)c4ccc([N+](=O)[O-])cc4)CC3)CC2)cc1 | · | – | – | · | ·
COc1ccc(CC(=O)N[C@@H]2c3cc(OC)c(OC)cc3C[C@H]2O)cc1 | · | – | – | · | ·
Cn1c2ccccc2c(=O)c2c(=O)n(-c3ccc(F)cc3)c(-c3cccs3)nc21 | · | 68 | – | · | –
COC(=O)CCC(=O)OC1(C)C(=O)C2=CN(Cc3ccccc3)C(c3ccc(OC)cc3)=CC2=C(Br)C1=O (centres undefined) | · | 43 | 78 | · | – | PfGluPho conf=–
Nc1c(C(=O)c2ccccc2)sc2nsc(SCCN3CCOCC3)c12 | · | – | – | · | ·
O=C1NCCCc2c1oc1ccc(O)cc21 | – | – | – | – | ·
CCc1nc2c(c(=O)c3ccccc3n2C)c(=O)n1-c1ccc(F)cc1 | 74 | 48 | – | – | –
COC(=O)CCC(=O)OC1(C)C(=O)C2=CN(CC3CC3)C(c3ccc(OC)cc3)=CC2=C(Br)C1=O (centres undefined) | · | 37 | 76 | · | – | PfGluPho conf=–
CC(NC1=CC(=O)c2cccnc2C1=O)C(O)c1ccccc1 (centres undefined) | · | 46 | 105 | · | – | PfGluPho conf=74;Diaphorase 10uM=–;Diaph ctr 30uM=–
COC(=O)CCC(=O)OC1(C)C(=O)C2=CN(c3ccccc3)C(c3ccc(OC)cc3)=CC2=C(Br)C1=O (centres undefined) | · | 38 | 73 | · | – | PfGluPho conf=74;Diaphorase 10uM=50;Diaph ctr 30uM=–
Cc1ccc(-c2nc3cc(NS(=O)(=O)c4ccc(C)cc4)ccc3o2)cc1 | – | – | – | – | ·
COc1ccc(S(=O)(=O)N2CCN(C(=O)c3cc4c(s3)CCC4)CC2)cc1 | · | – | – | · | –
CCOc1ccc2c(c1)C(NC(C)=O)C(=O)N2CCN1CCOCC1 (centres undefined) | · | 82 | – | · | –
